Measured values from ChEMBL document CHEMBL1139082, “A potent and orally active HIV-1 integrase inhibitor” (Bioorg Med Chem Lett, 2007).
Converted amounts (≈) assume the structure as drawn. The source made the active and inactive calls. The calls are words filed in the database; no cut-off is given here.

Assays:
[1] = biological target: Human immunodeficiency virus type 1 integrase (Human immunodeficiency virus 1, UniProt Q7ZJM1); assay: Inhibition of HIV1 recombinant integrase catalyzed strand transfer activity
Chain of Human immunodeficiency virus type 1 integrase (Q7ZJM1 whole entry): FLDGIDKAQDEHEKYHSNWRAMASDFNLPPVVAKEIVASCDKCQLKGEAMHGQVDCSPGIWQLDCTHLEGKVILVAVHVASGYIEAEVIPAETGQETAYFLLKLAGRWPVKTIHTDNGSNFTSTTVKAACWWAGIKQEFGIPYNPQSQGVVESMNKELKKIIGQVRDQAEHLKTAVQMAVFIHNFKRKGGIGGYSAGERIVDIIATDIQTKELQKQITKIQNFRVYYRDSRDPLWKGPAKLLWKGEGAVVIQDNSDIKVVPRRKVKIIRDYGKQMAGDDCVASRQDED

[2] = test system: Human immunodeficiency virus 1; assay: Antiviral activity against HIV1 3B in MT4 cells assessed as decrease in HIV1 p24 core antigen in presence of normal human serum; assay type: functional; conditions: Human immunodeficiency virus 1, 3B
Outline: (§1)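 MT-4 human T-lymphoid cells infected with HIV-1 IIIb, cultured with increasing inhibitor concentrations; readout is the decrease in p24 core antigen. IC95 is the concentration giving 95% inhibition of viral growth versus control. Line 1 used 10% fetal bovine serum; line 2 used 50% normal human serum. n ≥ 2; lower limit ~7 nM; SD ~2-fold.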

Homo sapiens = species: Homo sapiens; assay: Protein binding in human plasma by ultrafiltration method; conditions: read-out: PB (converted)
[3] = Partition coefficient, log P at pH 7.4; assay type: physicochemical; conditions: octanol/water
Outline: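 Octanol/buffer partition measured by HPLC at each compound's maximum absorbance. Log P = log[(octanol area × octanol dilution)/(buffer area × buffer dilution)].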

[4] = test system: Human immunodeficiency virus 1; assay: Antiviral activity against HIV1 3B in MT4 cells assessed as decrease in HIV1 p24 core antigen in presence of FBS; assay type: functional; conditions: Human immunodeficiency virus 1, 3B; outline: as §1
Plasma = assay: Fraction unbound in human plasma after 30 mins by ultracentrifugation method; assay type: ADME, cell-free; conditions: 0.5 h
Outline: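 14C-labelled compound was spiked into human plasma (pH 7.4) at final 1, 5 and 20 µM and incubated 30 min at 37 °C. Ultracentrifugation at 180,000g, 37 °C, overnight (~18 h). Supernatant aliquots were counted by liquid scintillation with quench correction; fu (%) = dpm in protein-free fraction / dpm in original plasma × 100.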

[5] = test system: Human immunodeficiency virus 1; assay: Antiviral activity against HIV1 with integrase T66l/M154l mutant; assay type: functional, organism-based
Outline: (§2)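 HIV-1 carrying site-directed integrase mutations (mutations first seen in serial cell-culture passage under integrase inhibitors) tested in cell culture. Activity is expressed as fold loss in efficacy relative to wild-type virus.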

[6] = test system: Human immunodeficiency virus 1; assay: Antiviral activity against HIV1 with integrase V151l mutant; assay type: functional, organism-based; outline: as §2
[7] = Half life in dog at 1 mg/kg, iv; assay type: ADME, organism-based, Canis lupus familiaris; parameters: dose 1 mg/kg, route intravenous; conditions: in vivo
Outline: (§3)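 Dog and rhesus monkeys were given sodium salt intravenously at 1 mg/kg, dissolved in DMSO. Half-life (h) and clearance (mL/min/kg) were derived from plasma concentrations after iv dosing.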

[8] = Oral bioavailability in rat at 10 mg/kg; assay type: ADME, organism-based; conditions: in vivo
Outline: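 Sodium salt was ground and given orally to rats at 10 mg/kg as a 1% aqueous methylcellulose solution/suspension. Percent bioavailability was taken after oral administration.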

[9] = Clearance in rhesus monkey at 1 mg/kg, iv; assay type: ADME, organism-based, Macaca mulatta; parameters: dose 1 mg/kg, route intravenous; conditions: in vivo; outline: as §3
[10] = test system: Human immunodeficiency virus 1; assay: Antiviral activity against HIV1 with integrase […] mutant; assay type: functional, organism-based; outline: as §2
[11] = Half life in rat at 2 mg/kg, iv; assay type: ADME, organism-based; parameters: dose 2 mg/kg, route intravenous; conditions: in vivo
Outline: (§4)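 Rats received the sodium salt intravenously at 2 mg/kg, dissolved in DMSO. Half-life (h) and clearance (mL/min/kg) were derived after iv administration.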

[12] = Clearance in dog at 1 mg/kg, iv; assay type: ADME, organism-based, Canis lupus familiaris; parameters: dose 1 mg/kg, route intravenous; conditions: in vivo; outline: as §3
[13] = Clearance in rat at 2 mg/kg, iv; assay type: ADME, organism-based; parameters: dose 2 mg/kg, route intravenous; conditions: in vivo; outline: as §4
[14] = Oral bioavailability in rhesus monkey at 1 mg/kg; assay type: ADME, organism-based, Macaca mulatta; conditions: in vivo
Outline: (§5)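 Sodium salt was ground and given orally at 1 mg/kg to dogs and rhesus monkeys as a 0.5% aqueous methylcellulose suspension. Percent bioavailability was taken after oral administration.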

[15] = Oral bioavailability in dog at 1 mg/kg; assay type: ADME, organism-based, Canis lupus familiaris; conditions: in vivo; outline: as §5
[16] = test system: Human immunodeficiency virus 1; assay: Antiviral activity against HIV1 with integrase F121Y mutant; assay type: functional, organism-based; outline: as §2
[17] = Solubility at pH 7.4 by equilibrium solubility assay; assay type: physicochemical; conditions: buffer
Outline: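 Crystalline drug was suspended in 10 mM sodium phosphate, pH 7.4, and equilibrated at room temperature for 5 days. Aliquots were centrifuged 15,000 rpm for 15 min. Solution concentration was measured by HPLC at days 2 and 5 and taken as solubility.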

[18] = test system: Human immunodeficiency virus 1; assay: Antiviral activity against HIV1 with integrase N155S mutant; assay type: functional, organism-based; outline: as §2
[19] = test system: Human immunodeficiency virus 1; assay: Antiviral activity against HIV1 with integrase T66l/S153Y mutant; assay type: functional, organism-based; outline: as §2
[20] = test system: Human immunodeficiency virus 1; assay: Antiviral activity against HIV1 with integrase T125K mutant; assay type: functional, organism-based; outline: as §2
[21] = Half life in rhesus monkey at 1 mg/kg, iv; assay type: ADME, organism-based, Macaca mulatta; parameters: dose 1 mg/kg, route intravenous; conditions: in vivo; outline: as §3

Row | Compound | IC50 [1] [nM] | fraction unbound (Homo sapiens) | logD [3] | IC95 [2] [nM] | IC95 [4] [nM] | other results
1 | O=[14C](NCc1ccc(F)cc1)c1nc(N2CCCCS2(=O)=O)c2cccnc2c1O |  |  |  |  |  | Activity (Plasma): 1.5%
2 | CNC(=O)c1cc(F)ccc1CN[14C](=O)c1nc(N2CCCCS2(=O)=O)c2cccnc2c1O |  |  |  |  |  | Activity (Plasma): 15%
3 | CNC(=O)c1cc(F)ccc1CNC(=O)c1nc(N2CCCCS2(=O)=O)c2cccnc2c1O | 10 | 0.08 | 1.6 | 16 | 7 | Activity [5]: Active; Activity [6]: Active; half-life [7]: 1.8 h; bioavailability [8]: 45%; clearance [9]: 18.3 mL/min/kg; Activity [10]: Active; half-life [11]: 1.2 h; clearance [12]: 2.8 mL/min/kg; clearance [13]: 8.6 mL/min/kg; bioavailability [14]: 23%; bioavailability [15]: 65%; Activity [16]: Active; solubility thermodynamic [17]: 2.3 µg/mL (≈ 4.72 µM); Activity [18]: Active; Activity [19]: Active; Activity [20]: Active; half-life [21]: 1.4 h
4 | CNC(=O)Cc1ccccc1CNC(=O)c1nc(N2CCCCS2(=O)=O)c2cccnc2c1O | 7 | 0.08 | 1 | 438 | 109 | 
5 | O=C(NCc1ccc(F)cc1)c1ncc2cccnc2c1O |  | 0.01 | 2.4 | 5000 |  | 
6 | CNC(=O)c1cc(F)ccc1CNC(=O)c1ncc2cccnc2c1O | 51 | 0.02 | 1.4 | 1040 |  | 
7 | O=C(NCc1ccccc1)c1nc(N2CCCCS2(=O)=O)c2cccnc2c1O | 10 |  | 1.9 | 1000 | 125 | 
8 | O=C(NCc1ccc(F)cc1)c1nc(N2CCCCS2(=O)=O)c2cccnc2c1O |  |  | 2.1 | 102 | 15 | Activity [5]: Active; Activity [6]: Active; half-life [7]: 2.9 h; bioavailability [8]: 41%; clearance [9]: 6.6 mL/min/kg; Activity [10]: Active; half-life [11]: 1.2 h; clearance [12]: 2 mL/min/kg; clearance [13]: 2.8 mL/min/kg; bioavailability [14]: 51%; bioavailability [15]: 24%; Activity [16]: Active; Solubility [17]: 0.21 µg/mL (≈ 0.488 µM); Activity [18]: Active; Activity [19]: Active; Activity [20]: Active; half-life [21]: 0.7 h

Continued, in another order:

Row | IC50 [1] [nM] | fraction unbound (Homo sapiens) | logD [3] | Compound | IC95 [2] [nM] | IC95 [4] [nM] | other results
9 | 14 | 0.06 | 1 | CN(C)C(=O)Cc1ccccc1CNC(=O)c1nc(N2CCCCS2(=O)=O)c2cccnc2c1O | 1000 | 167 | 
10 | 110 | 0.1 | 1 | CN(C)C(=O)c1cc(F)ccc1CNC(=O)c1nc(N2CCCCS2(=O)=O)c2cccnc2c1O | 63 | 23 | 
11 | 45 | 0.01 | 1.9 | CNS(=O)(=O)c1cc(F)ccc1CNC(=O)c1nc(N2CCCCS2(=O)=O)c2cccnc2c1O | 125 | < 8 | 
12 | 30 | 0.03 | 1.9 | CN(C)S(=O)(=O)c1cc(F)ccc1CNC(=O)c1nc(N2CCCCS2(=O)=O)c2cccnc2c1O | 94 | 16 | 
